From ChEMBL document CHEMBL4130628, “Identification and Pharmacological Profile of an Indane Based Series of Ghrelin Receptor Full Agonists” (J Med Chem, 2018)
Values after ≈ are worked out from the molar mass of the structure shown. Active and inactive are the calls of the source. No cut-off for these calls is given here.

How the values were obtained:
[1] = target: T1, Growth hormone secretagogue receptor type 1 (Homo sapiens, UniProt Q92847); experiment: Agonist activity at human GHS receptor assessed as intracellular myo-IP1 secretion after 90 mins by HTRF analysis; assay type: functional, cell-based; settings: read-out: EC50
T1 sequence (Q92847 whole entry): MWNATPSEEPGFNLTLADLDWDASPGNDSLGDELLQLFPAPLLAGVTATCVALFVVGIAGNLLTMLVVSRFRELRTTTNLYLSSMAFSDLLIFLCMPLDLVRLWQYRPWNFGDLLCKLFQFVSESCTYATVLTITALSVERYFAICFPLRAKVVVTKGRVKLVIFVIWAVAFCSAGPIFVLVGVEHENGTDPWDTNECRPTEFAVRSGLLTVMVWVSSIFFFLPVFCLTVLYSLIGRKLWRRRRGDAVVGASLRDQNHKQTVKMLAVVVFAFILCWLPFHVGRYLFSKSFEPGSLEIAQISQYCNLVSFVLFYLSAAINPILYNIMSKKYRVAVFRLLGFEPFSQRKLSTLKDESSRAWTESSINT

[2] = Drug level in human liver microsomes treated with 1-Methyl-N-[(1S,2S)-1-{[(2S)-4-methylmorpholine-2-carbonyl]-amino}-2,3-dihydro-1H-inden-2-yl]-1H-indole-5-carboxamide by LC-MS/MS method; assay type: ADME, microsome
[3] = 1-octanol/aqueous buffer distribution coefficient, log D of compound at pH 7.4; assay type: physicochemical; settings: 1-octanol/aqueous buffer, read-out: logD
[4] = Drug level in rat hepatocytes treated with 1-Methyl-N-[(1S,2S)-1-{[(2S)-4-methylmorpholine-2-carbonyl]-amino}-2,3-dihydro-1H-inden-2-yl]-1H-indole-5-carboxamide by LC-MS/MS method; assay type: ADME, cell-based, Hepatocyte
Hepatocyte [5] = experiment: Stability in rat hepatocytes assessed as formation of aldehyde adducts by LC-MS/MS method; assay type: ADME, cell-based
[6] = target: T1, Growth hormone secretagogue receptor type 1; experiment: Displacement of human [125I]-ghrelin from GHS-R1a (unknown origin) expressed in HEK293 cell membranes after 1 hr by radioligand binding assay; settings: read-out: IC50
[7] = Stability in human liver microsomes assessed as formation of aldehyde adducts by LC-MS/MS method; assay type: ADME, microsome
[8] = Drug metabolism in rat hepatocytes assessed as 1-Methyl-N-((1S,2S)-1-((S)-morpholine-2-carboxamido)-2,3-dihydro-1H-inden-2-yl)-1H-indole-5-carboxamide formation by LC-MS/MS method; assay type: ADME, cell-based, Hepatocyte
Hepatocyte [9] = experiment: Stability in rat hepatocytes assessed as formation of iminium ions by LC-MS/MS method; assay type: ADME, cell-based
[10] = Stability in human liver microsomes assessed as formation of iminium ions by LC-MS/MS method; assay type: ADME, microsome
[11] = Drug metabolism in human liver microsomes assessed as 1-Methyl-N-((1S,2S)-1-((S)-morpholine-2-carboxamido)-2,3-dihydro-1H-inden-2-yl)-1H-indole-5-carboxamide formation by LC-MS/MS method; assay type: ADME, microsome
[12] = Apparent permeability across apical to basolateral side in human Caco2 cells at pH 7.4; assay type: ADME, cell-based; settings: Caco-2, pH 7.4
[13] = Apparent permeability across basolateral to apical side in human Caco2 cells at pH 7.4; assay type: ADME, cell-based; settings: Caco-2, pH 7.4
[14] = Efflux ratio of apparent permeability across basolateral to apical over apical to basolateral side in human Caco2 cells; assay type: ADME, cell-based; settings: Caco-2
Method in brief: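 Caco-2 monolayers; Papp measured in both directions at pH 7.4 (units 1E-6 cm/s). Efflux ratio taken as Papp basolateral-to-apical divided by Papp apical-to-basolateral.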

[15] = Volume of distribution in Beagle dog at 1 mg/kg, iv or 2 mg/kg, po after 24 hrs by LC-MS/MS analysis; assay type: ADME, organism-based, Canis lupus familiaris; settings: in vivo
Method in brief: (§1)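 Male/female beagles (2–5 y, 12–15 kg) were fasted overnight. IV: about 1 mg/Kg as a 15-min infusion to two animals, in 5% DMSO/95% SBE-β-CD (30% w/v) adjusted to pH 7.5. PO: about 2 mg/Kg by gavage, in the same vehicle or 0.5% HPMC/0.1% Tween 80 suspension. Jugular blood was drawn 0.03–24 h (IV) or 0.17–24 h (PO). K2-EDTA plasma analysed by LC-MS/MS.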

[16] = Oral bioavailability in Beagle dog at 2 mg/kg after 24 hrs by LC-MS/MS analysis; assay type: ADME, organism-based, Canis lupus familiaris; settings: in vivo; method in brief: as §1
[17] = Half life in Beagle dog at 2 mg/kg, po after 24 hrs by LC-MS/MS analysis; assay type: ADME, organism-based, Canis lupus familiaris; settings: in vivo; method in brief: as §1
[18] = Apparent intrinsic permeability across apical to basolateral side in human Caco2 cells at pH 6.5; assay type: ADME, cell-based; settings: Caco-2, pH 6.5
[19] = Clearance in Beagle dog at 1 mg/kg, iv or 2 mg/kg, po after 24 hrs by LC-MS/MS analysis; assay type: ADME, organism-based, Canis lupus familiaris; settings: in vivo; method in brief: as §1
Canis familiaris [20] = experiment: Increase in plasma IGF1 level in Beagle dog at 4 mg/kg, po measured after 4 to 7 hrs post dose by ELIS; assay type: functional, organism-based; settings: Canis lupus familiaris
Method in brief: (§2)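 Dog blood taken before dosing and at 15, 30, 45 min and 1, 2, 4, 7, 12, 24 h post dose into K2EDTA tubes. Centrifuged at 4°C; plasma frozen below -80°C until IGF-1 analysis.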

[21] = Ratio of unbound drug level in brain to plasma in Beagle dog at 1 mg/kg, iv or 2 mg/kg, po after 24 hrs by LC-MS/MS analysis; assay type: ADME, organism-based, Canis lupus familiaris; settings: read-out: K(p,uu,brain)
[22] = Protein binding in human plasma; assay type: ADME, cell-free; settings: read-out: PPB (converted)
[23] = target: Voltage-gated inwardly rectifying potassium channel KCNH2 (Homo sapiens, UniProt Q12809); experiment: Inhibition of human ERG expressed in CHO cells; assay type: cell-based
Voltage-gated inwardly rectifying potassium channel KCNH2, sequence (Q12809 whole entry): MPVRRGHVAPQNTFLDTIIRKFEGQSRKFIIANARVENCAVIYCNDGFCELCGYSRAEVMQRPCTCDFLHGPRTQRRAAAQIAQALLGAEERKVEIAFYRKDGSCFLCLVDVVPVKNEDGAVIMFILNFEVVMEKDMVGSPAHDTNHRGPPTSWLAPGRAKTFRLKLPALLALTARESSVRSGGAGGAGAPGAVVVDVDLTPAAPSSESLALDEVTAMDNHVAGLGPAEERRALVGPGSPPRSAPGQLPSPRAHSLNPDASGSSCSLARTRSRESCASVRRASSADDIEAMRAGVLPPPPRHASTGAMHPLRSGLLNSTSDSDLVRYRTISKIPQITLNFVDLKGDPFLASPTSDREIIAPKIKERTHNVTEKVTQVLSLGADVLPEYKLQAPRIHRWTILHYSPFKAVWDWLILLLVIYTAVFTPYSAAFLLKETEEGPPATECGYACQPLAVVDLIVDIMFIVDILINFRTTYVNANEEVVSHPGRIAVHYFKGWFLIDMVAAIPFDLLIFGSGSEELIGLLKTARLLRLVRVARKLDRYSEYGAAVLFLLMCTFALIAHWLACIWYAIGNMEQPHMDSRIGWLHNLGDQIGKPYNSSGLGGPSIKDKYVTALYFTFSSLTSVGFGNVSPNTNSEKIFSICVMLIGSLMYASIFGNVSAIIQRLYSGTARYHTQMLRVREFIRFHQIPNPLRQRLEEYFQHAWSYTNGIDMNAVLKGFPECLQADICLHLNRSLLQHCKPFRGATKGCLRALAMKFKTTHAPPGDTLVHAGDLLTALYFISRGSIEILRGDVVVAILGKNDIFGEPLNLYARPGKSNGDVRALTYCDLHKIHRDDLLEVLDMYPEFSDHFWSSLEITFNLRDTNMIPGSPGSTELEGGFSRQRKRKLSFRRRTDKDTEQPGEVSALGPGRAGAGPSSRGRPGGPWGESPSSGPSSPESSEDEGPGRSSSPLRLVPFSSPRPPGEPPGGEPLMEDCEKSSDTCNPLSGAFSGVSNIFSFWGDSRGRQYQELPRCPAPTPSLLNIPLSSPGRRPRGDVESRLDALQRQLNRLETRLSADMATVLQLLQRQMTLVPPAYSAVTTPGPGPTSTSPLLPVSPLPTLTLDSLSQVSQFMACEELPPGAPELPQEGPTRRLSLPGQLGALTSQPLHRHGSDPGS
Method in brief: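 hERG currents recorded from CHO cells expressing hERG.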

Cytochrome P450 3A4 = Cytochrome P450 3A4 (Homo sapiens, UniProt P08684); experiment: Inhibition of CYP3A4 (unknown origin); assay type: ADME
Cytochrome P450 3A4, sequence (P08684 whole entry): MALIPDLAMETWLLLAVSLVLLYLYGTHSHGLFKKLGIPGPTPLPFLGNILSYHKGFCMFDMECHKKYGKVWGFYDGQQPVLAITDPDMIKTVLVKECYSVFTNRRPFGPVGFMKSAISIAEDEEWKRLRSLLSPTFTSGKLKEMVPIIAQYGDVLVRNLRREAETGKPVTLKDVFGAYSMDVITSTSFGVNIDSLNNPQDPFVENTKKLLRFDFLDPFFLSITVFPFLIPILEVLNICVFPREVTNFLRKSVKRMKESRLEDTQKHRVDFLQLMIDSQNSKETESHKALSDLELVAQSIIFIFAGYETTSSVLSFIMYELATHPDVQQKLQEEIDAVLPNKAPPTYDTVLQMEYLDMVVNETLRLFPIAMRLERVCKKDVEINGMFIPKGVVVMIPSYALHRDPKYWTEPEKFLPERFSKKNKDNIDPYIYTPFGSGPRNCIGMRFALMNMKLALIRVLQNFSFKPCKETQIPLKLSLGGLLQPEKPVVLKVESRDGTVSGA

Rattus norvegicus = experiment: Renal clearance in Han-Wister rat at 1 mg/kg, iv bolus or 2 mg/kg, po after 24 hrs by LC-MS/MS analysis; assay type: ADME, organism-based; settings: in vivo
Cytochrome P450 2C9 = Cytochrome P450 2C9 (Homo sapiens, UniProt P11712); experiment: Inhibition of CYP2C9 (unknown origin); assay type: ADME
Cytochrome P450 2C9, sequence (P11712 whole entry): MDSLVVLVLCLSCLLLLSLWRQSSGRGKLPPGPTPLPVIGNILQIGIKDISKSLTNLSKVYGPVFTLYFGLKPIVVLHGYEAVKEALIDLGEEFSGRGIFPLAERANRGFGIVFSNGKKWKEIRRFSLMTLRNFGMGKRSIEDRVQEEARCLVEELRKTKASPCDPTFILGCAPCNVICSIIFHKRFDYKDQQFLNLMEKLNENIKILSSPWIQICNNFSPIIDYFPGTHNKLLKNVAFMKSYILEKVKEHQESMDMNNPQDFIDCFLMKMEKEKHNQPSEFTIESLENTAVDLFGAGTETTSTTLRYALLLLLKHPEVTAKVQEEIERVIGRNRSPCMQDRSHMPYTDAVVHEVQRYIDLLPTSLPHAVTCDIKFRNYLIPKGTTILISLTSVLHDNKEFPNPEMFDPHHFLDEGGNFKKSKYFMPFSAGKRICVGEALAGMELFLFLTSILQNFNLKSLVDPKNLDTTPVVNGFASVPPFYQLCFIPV

[24] = Protein binding in rat plasma; assay type: ADME, cell-free; settings: read-out: PPB (converted)
[25] = Intrinsic clearance in dog liver microsomes; assay type: ADME, Canis lupus familiaris, microsome; settings: read-out: CLH
[26] = Solubility of compound; assay type: physicochemical
Cytochrome P450 2C19 [27] = target: T2, Cytochrome P450 2C19 (Homo sapiens, UniProt P33261); experiment: Inhibition of CYP2C19 (unknown origin); assay type: ADME
T2 sequence (P33261 whole entry): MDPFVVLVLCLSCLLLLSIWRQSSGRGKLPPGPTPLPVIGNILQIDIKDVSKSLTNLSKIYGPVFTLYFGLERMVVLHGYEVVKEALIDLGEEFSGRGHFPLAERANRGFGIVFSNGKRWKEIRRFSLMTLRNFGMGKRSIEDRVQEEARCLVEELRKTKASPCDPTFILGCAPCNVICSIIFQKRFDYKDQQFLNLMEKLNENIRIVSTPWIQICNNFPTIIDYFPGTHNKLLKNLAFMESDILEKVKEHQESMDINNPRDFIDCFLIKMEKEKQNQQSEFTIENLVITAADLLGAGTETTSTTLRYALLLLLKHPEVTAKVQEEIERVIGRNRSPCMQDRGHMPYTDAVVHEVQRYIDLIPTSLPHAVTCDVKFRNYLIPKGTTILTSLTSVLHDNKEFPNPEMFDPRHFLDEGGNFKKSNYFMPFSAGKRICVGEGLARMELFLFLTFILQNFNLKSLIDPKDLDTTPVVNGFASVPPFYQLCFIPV

Cytochrome P450 2D6 = Cytochrome P450 2D6 (Homo sapiens, UniProt P10635); experiment: Inhibition of CYP2D6 (unknown origin); assay type: ADME
Cytochrome P450 2D6, sequence (P10635 whole entry): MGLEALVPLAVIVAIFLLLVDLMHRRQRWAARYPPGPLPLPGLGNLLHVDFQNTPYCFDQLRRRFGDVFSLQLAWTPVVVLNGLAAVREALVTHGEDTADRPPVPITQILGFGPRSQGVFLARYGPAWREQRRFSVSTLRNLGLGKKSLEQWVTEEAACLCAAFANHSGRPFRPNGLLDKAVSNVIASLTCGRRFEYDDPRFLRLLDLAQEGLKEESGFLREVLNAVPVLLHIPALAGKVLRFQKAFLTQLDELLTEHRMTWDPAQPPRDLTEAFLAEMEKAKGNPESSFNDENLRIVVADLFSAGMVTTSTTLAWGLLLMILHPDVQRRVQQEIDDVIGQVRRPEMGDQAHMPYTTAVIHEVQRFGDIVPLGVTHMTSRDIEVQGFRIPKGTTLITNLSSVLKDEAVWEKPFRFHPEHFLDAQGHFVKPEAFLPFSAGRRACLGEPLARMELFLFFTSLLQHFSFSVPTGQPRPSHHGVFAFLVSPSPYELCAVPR

[28] = Drug elimination in Beagle dog urine by LC-MS/MS analysis; assay type: ADME, Canis lupus familiaris; settings: read-out: Drug excretion
Canis familiaris [29] = experiment: Increase in plasma IGF1 level in Beagle dog at 8 mg/kg, po measured after 24 hrs post dose by ELIS; assay type: functional, organism-based; settings: Canis lupus familiaris; method in brief: as §2
Mu-type opioid receptor [30] = target: T3, Mu-type opioid receptor (Homo sapiens, UniProt P35372); experiment: Agonist activity at mu1-opioid receptor (unknown origin) by cell-based assay
T3 sequence (P35372 whole entry): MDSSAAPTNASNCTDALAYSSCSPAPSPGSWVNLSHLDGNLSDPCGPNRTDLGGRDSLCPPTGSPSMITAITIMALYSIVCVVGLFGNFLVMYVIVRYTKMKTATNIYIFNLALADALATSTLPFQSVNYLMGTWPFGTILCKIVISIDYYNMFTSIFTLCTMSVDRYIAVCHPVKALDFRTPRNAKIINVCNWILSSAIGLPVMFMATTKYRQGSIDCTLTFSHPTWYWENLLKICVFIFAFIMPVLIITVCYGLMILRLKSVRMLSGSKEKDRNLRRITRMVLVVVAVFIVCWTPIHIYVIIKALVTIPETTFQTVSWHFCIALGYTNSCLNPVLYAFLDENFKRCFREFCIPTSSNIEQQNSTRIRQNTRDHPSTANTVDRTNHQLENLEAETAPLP

Mu-type opioid receptor [31] = target: T3, Mu-type opioid receptor; experiment: Agonist activity at mu1-opioid receptor (unknown origin)
[32] = Intrinsic clearance in rat liver microsomes; assay type: ADME, microsome; settings: read-out: CLH
Cytochrome P450 2C19 [33] = target: T2, Cytochrome P450 2C19; experiment: Drug metabolism assessed as CYP2C19 (unknown origin)-mediated hydroxylation of methyl group of indole; assay type: ADME
[34] = Time dependent inhibition of CYP450 in human liver microsomes; assay type: ADME
Canis familiaris [35] = species: Canis familiaris; experiment: Drug metabolism in Beagle dog assessed as hydroxylation of 5-methyl of indole ring by LC-MS/MS analysis; assay type: ADME, organism-based, Canis lupus familiaris; settings: in vivo
[36] = Clearance in Han-Wister rat at 1 mg/kg, iv bolus or 2 mg/kg, po after 24 hrs by LC-MS/MS analysis; assay type: ADME, organism-based; settings: Han-Wistar, in vivo
Method in brief: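 Male Han Wistar rats (7–8 weeks, 200–300 g). IV bolus of about 1 mg/Kg via tail vein to two animals, in 5% DMSO/95% SBE-β-CD (30% w/v), pH 7.5. Oral dose of about 2 mg/Kg in the same vehicle. Jugular blood collected from pre-dose to 24 h. K2-EDTA plasma kept at -75±15 °C and analysed by LC-MS/MS.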

[37] = Fraction absorbed in Beagle dog at 2 mg/kg, po after 24 hrs by LC-MS/MS analysis; assay type: ADME, organism-based, Canis lupus familiaris; settings: in vivo, read-out: Fabs
[38] = Intrinsic clearance in human liver microsomes; assay type: ADME, microsome; settings: read-out: CLH
Cytochrome P450 1A2 = target: T4, Cytochrome P450 1A2 (Homo sapiens, UniProt P05177); experiment: Inhibition of CYP1A2 (unknown origin); assay type: ADME
T4 sequence (P05177 whole entry): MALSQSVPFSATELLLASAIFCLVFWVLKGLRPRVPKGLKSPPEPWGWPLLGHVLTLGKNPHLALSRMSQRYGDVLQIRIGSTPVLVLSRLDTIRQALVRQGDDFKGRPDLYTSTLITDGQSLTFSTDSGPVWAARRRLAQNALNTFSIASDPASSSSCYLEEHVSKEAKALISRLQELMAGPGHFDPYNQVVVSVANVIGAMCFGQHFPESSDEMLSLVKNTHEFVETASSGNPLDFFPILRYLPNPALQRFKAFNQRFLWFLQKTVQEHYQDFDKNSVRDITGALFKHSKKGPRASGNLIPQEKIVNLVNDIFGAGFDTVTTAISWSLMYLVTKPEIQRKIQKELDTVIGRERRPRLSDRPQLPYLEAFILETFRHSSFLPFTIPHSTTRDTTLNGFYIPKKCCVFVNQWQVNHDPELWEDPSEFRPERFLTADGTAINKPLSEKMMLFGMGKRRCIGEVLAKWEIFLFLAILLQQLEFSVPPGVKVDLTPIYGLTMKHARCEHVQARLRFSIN

[39] = Protein binding in dog plasma; assay type: ADME, cell-free, Canis lupus familiaris; settings: read-out: PPB (converted)
hERG (KCNH2) = hERG (KCNH2) (Homo sapiens, UniProt Q12809); experiment: Inhibition of human ERG expressed in CHO cells at 11 uM relative to control; assay type: cell-based; settings: CHO cells that express hERG

Cn1ccc2cc(C(=O)N[C@H]3Cc4ccccc4[C@@H]3NC(=O)[C@@H]3CNCCO3)ccc21
EC50 [1]: 0.052 µM | Drug metabolism [2]: Metabolite_Detected | logD [3]: 1.8 | Drug metabolism [4]: Metabolite_Detected

CN1CCO[C@H](C(=O)N[C@H]2c3ccccc3C[C@@H]2NC(=O)c2ccc3c(ccn3C)c2)C1
Stability (Hepatocyte [5]): Unstable | IC50 [6]: 0.241 µM | Stability [7]: Unstable | EC50 [1]: 0.021 µM | Drug metabolism [8]: Metabolite_Detected | Stability (Hepatocyte [9]): Unstable | logD [3]: 2.6 | Stability [10]: Unstable | Drug metabolism [11]: Metabolite_Detected

Cc1ccc2[nH]c(C(=O)N[C@H]3Cc4ccccc4[C@@H]3NC(=O)[C@@H]3CN(C)CCO3)cc2c1
Papp A→B [12]: 153 nm/s | Papp B→A [13]: 75 nm/s | efflux ratio [14]: 0.5 | Vd [15]: 2.1 L/kg | IC50 [6]: 0.014 µM | bioavailability [16]: 39% | half-life [17]: 1.2 h | EC50 [1]: 0.0014 µM | Papp A→B [18]: 444 nm/s | clearance [19]: 1.68 L/h/kg | Activity (Canis familiaris [20]): Active | Kp uu at 24 h [21]: 0.292 | logD [3]: 3.7

CN(C)CCNC(=O)[C@H]1c2ccccc2C[C@@H]1NC(=O)c1cc2ccccc2[nH]1
Papp A→B [12]: 6 nm/s | Papp B→A [13]: 177 nm/s | fraction unbound [22]: 0.88 | IC50 [23]: 31.6 µM | efflux ratio [14]: 67.2 | IC50 (Cytochrome P450 3A4): > 20 µM | Vd [15]: 4.8 to 5.8 L/kg | CL (Rattus norvegicus): > 5% | IC50 (Cytochrome P450 2C9): > 20 µM | IC50 [6]: 0.004 µM | fraction unbound [24]: 0.96 | microsomal CLint [25]: 9 µL/min/mg | solubility [26]: 100 µM (≈ 39 µg/mL) | IC50 (Cytochrome P450 2C19 [27]): > 20 µM | IC50 (Cytochrome P450 2D6): > 20 µM | bioavailability [16]: 9 to 13% | dose excreted [28]: 2% | Activity (Canis familiaris [29]): Active | half-life [17]: 13.2 to 16.6 h | IC50 (Mu-type opioid receptor [30]): 0.234 µM | IC50 (Mu-type opioid receptor [31]): 0.0794 µM | microsomal CLint [32]: 48 µL/min/mg | Drug metabolism (Cytochrome P450 2C19 [33]): Metabolite_Detected | TDI [34]: Not Active | Drug metabolism (Canis familiaris [35]): Metabolite_Detected | EC50 [1]: 0.002 µM | clearance [36]: 10.2 L/h/kg | Fa at 24 h [37]: 20% | Papp A→B [18]: < 24 nm/s | clearance [19]: 1.13 to 1.56 L/h/kg | microsomal CLint [38]: 4 to 9 µL/min/mg | Kp uu at 24 h [21]: < 0.02 | logD [3]: 2.4 | IC50 (Cytochrome P450 1A2): > 20 µM | fraction unbound [39]: 0.92

Cc1ccc2[nH]c(C(=O)N[C@H]3Cc4ccccc4[C@@H]3C(=O)N(C)CCN(C)C)cc2c1
IC50 [6]: 0.014 µM | EC50 [1]: 0.005 µM | microsomal CLint [38]: 26 µL/min/mg | inhibition at 11 µM (hERG (KCNH2)): 50% | logD [3]: 2.5
